Tests used:
[1] = Stability assessed as liver microsomal turnover in rat at 1 uM; assay type: ADME, Microsome; conditions: liver microsomes, read-out: Stability
In short: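 Compound at 1 μM was incubated with rat liver microsomal protein (5 mg/mL) plus NADPH at 37 °C for 20 min. Percentage of parent remaining was quantified by LC–MS.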

Gamma-secretase = assay: Inhibition of gamma secretase; assay type: protein-complex assay, Homo sapiens
[2] = Bioavailability in rat; assay type: ADME, organism-based; conditions: in vivo
[3] = Half life in rat; assay type: ADME, organism-based; conditions: in vivo
Mus musculus [4] = assay: Plasma concentration for reduction of DEA-extractable brain beta amyloid in orally dosed APP-YAC mouse after 4 hrs relative to control; assay type: ADME, organism-based
In short: (§1)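 APP-YAC transgenic mice were dosed orally with a dose-response titration, with vehicle and a positive-control γ-secretase inhibitor as references. At 4 h post-dose, DEA-extractable brain Aβ was measured alongside plasma and brain drug levels. EC50 is the plasma or brain concentration giving a 50% cut in brain Aβ. ED50 is the oral dose reaching those levels.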

Mus musculus [5] = assay: Reduction of DEA-extractable brain beta amyloid in orally dosed APP-YAC mouse after 4 hrs; assay type: ADME, organism-based; conditions: po; in short: as §1
[6] = Brain to plasma ratio for reduction of DEA-extractable brain beta amyloid in orally dosed APP-YAC mouse after 4 hrs; assay type: ADME, organism-based; conditions: po
Mus musculus [7] = assay: Brain concentration for reduction of DEA-extractable brain beta amyloid in orally dosed APP-YAC mouse after 4 hrs relative to control; assay type: ADME, organism-based; in short: as §1

**Q.** For CN1C[C@@H]2C[C@](c3cc(F)ccc3F)(S(=O)(=O)c3ccc(Cl)cc3)CC[C@@H]2NS1(=O)=O (racemic), which metabolised at 1 µM [1] is on record?
**A.** 17%

**Q.** What about the IC50 (Gamma-secretase) of the same compound?
**A.** 0.9 nM

**Q.** With CS(=O)(=O)NCC1CCCC(c2cc(F)ccc2F)(S(=O)(=O)c2ccc(Cl)cc2)C1 (stereo not drawn) as the compound, how does the bioavailability [2] read?
**A.** 31%

**Q.** What about the half-life [3] of the same compound?
**A.** 1.1 h

**Q.** What does the source list for CCCN1C[C@@H]2C[C@](c3cc(F)ccc3F)(S(=O)(=O)c3ccc(Cl)cc3)CC[C@@H]2NS1(=O)=O (racemic)?
**A.** metabolised at 1 µM [1]: 63%; IC50 (Gamma-secretase): 1.17 nM

**Q.** What does the source list for O=S1(=O)NC[C@@H]2C[C@](c3cc(F)ccc3F)(S(=O)(=O)c3ccc(Cl)cc3)CC[C@@H]2N1C1CC1 (racemic)?
**A.** EC50 (Mus musculus [4]): 104 nM; ED50 (Mus musculus [5]): 11.4 mg/kg; Kp at 4 h [6]: 0.16; IC50 (Gamma-secretase): 0.04 nM; EC50 (Mus musculus [7]): 20 nM

**Q.** Which metabolised at 1 µM [1] does the source give for O=S1(=O)N[C@H]2CC[C@@](c3cc(F)ccc3F)(S(=O)(=O)c3ccc(Cl)cc3)C[C@H]2CN1C1CC1 (racemic) here?
**A.** 14%

**Q.** And the IC50 (Gamma-secretase)?
**A.** 0.19 nM

**Q.** Which results are given for CCC1C[C@@H]2C[C@](c3cc(F)ccc3F)(S(=O)(=O)c3ccc(Cl)cc3)CC[C@@H]2CS1(=O)=O (single isomer, unassigned)?
**A.** metabolised at 1 µM [1]: 15%; EC50 (Mus musculus [4]): 761 nM; ED50 (Mus musculus [5]): 3.9 mg/kg; Kp at 4 h [6]: 0.41; IC50 (Gamma-secretase): 0.76 nM; EC50 (Mus musculus [7]): 327 nM

**Q.** With CC(C)(C)N1C[C@@H]2C[C@](c3cc(F)ccc3F)(S(=O)(=O)c3ccc(Cl)cc3)CC[C@@H]2NS1(=O)=O (racemic) as the compound, how does the metabolised at 1 µM [1] read?
**A.** 15%

**Q.** What about the IC50 (Gamma-secretase) of the same compound?
**A.** 1.39 nM

**Q.** With CC(C)N1C[C@@H]2C[C@](c3cc(F)ccc3F)(S(=O)(=O)c3ccc(Cl)cc3)CC[C@@H]2NS1(=O)=O (racemic) as the compound, how does the IC50 (Gamma-secretase) read?
**A.** 0.41 nM

**Q.** Which metabolised at 1 µM [1] does the source give for O=S1(=O)N[C@H]2CC[C@@](c3cc(F)ccc3F)(S(=O)(=O)c3ccc(Cl)cc3)C[C@H]2CN1C1CCC1 (racemic) here?
**A.** 68%

**Q.** And the IC50 (Gamma-secretase)?
**A.** 0.26 nM

**Q.** Which metabolised at 1 µM [1] does the source give for CCN1C[C@@H]2C[C@](c3cc(F)ccc3F)(S(=O)(=O)c3ccc(Cl)cc3)CC[C@@H]2NS1(=O)=O (racemic) here?
**A.** 46%

**Q.** What about the IC50 (Gamma-secretase) of the same compound?
**A.** 0.4 nM

**Q.** For CC1C[C@@H]2C[C@](c3cc(F)ccc3F)(S(=O)(=O)c3ccc(Cl)cc3)CC[C@@H]2NS1(=O)=O (single isomer, unassigned), which metabolised at 1 µM [1] is on record?
**A.** 20%

**Q.** And the IC50 (Gamma-secretase)?
**A.** 0.08 nM

**Q.** For CCCC1C[C@@H]2C[C@](c3cc(F)ccc3F)(S(=O)(=O)c3ccc(Cl)cc3)CC[C@@H]2NS1(=O)=O (single isomer, unassigned), which metabolised at 1 µM [1] is on record?
**A.** 32%

**Q.** And the IC50 (Gamma-secretase)?
**A.** 0.24 nM

**Q.** For CCC1C[C@@H]2C[C@](c3cc(F)ccc3F)(S(=O)(=O)c3ccc(Cl)cc3)CC[C@@H]2NS1(=O)=O (single isomer, unassigned), which metabolised at 1 µM [1] is on record?
**A.** 7%

**Q.** And the EC50 (Mus musculus [4])?
**A.** 380 nM

**Q.** What about the ED50 (Mus musculus [5]) of the same compound?
**A.** 2.8 mg/kg

**Q.** And the Kp at 4 h [6]?
**A.** 0.18

**Q.** What about the IC50 (Gamma-secretase) of the same compound?
**A.** 0.06 nM

**Q.** What about the EC50 (Mus musculus [7]) of the same compound?
**A.** 88 nM

**Q.** What does the source list for O=S1(=O)NC[C@@H]2C[C@](c3cc(F)ccc3F)(S(=O)(=O)c3ccc(Cl)cc3)CC[C@@H]2N1 (racemic)?
**A.** metabolised at 1 µM [1]: 9%; IC50 (Gamma-secretase): 6.18 nM

Reference: ChEMBL document CHEMBL1147804, “3,4-Fused cyclohexyl sulfones as gamma-secretase inhibitors” (Bioorg Med Chem Lett, 2006)
